Source: ChEMBL document CHEMBL1132771, “Analogues of SB-203207 as inhibitors of tRNA synthetases” (Bioorg Med Chem Lett, 2000)
In brackets after ≈: the same amount, converted by molar mass. Blank lines part the entries; values can stand above or below the compound they belong to. Activity calls are given as the source filed them. No cut-off for these calls is given here.

Experiments:
Isoleucine--tRNA ligase = target: T1, Isoleucine--tRNA ligase (Staphylococcus aureus, UniProt P41972); assay: Compound was evaluated for its inhibitory activity against Isoleucyl-tRNA synthetase from staphylococcus aureus WCUH29
T1 sequence (P41972 whole entry): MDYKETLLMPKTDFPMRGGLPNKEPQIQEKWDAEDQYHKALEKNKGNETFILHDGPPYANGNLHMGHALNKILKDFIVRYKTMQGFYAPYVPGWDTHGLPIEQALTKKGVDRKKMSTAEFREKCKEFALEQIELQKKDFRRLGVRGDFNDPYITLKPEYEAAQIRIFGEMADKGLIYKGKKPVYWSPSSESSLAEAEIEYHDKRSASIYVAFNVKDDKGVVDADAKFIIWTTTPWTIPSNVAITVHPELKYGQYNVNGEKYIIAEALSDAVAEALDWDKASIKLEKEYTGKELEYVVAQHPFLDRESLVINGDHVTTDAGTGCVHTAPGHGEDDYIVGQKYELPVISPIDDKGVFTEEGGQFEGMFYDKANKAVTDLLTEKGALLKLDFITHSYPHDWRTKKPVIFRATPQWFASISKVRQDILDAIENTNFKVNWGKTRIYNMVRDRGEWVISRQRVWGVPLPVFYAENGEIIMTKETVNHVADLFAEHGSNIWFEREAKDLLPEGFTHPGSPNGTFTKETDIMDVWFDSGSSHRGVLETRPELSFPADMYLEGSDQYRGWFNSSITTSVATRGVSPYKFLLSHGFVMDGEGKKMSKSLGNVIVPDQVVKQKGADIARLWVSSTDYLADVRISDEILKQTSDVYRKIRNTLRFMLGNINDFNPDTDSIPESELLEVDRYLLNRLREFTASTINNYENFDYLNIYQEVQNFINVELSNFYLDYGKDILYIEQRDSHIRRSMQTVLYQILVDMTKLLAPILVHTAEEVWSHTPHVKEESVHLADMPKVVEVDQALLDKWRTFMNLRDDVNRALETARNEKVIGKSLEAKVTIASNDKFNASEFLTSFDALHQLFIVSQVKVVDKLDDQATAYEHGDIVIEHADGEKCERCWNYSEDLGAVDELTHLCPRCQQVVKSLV

[1] = target: T2, Isoleucyl-tRNA synthetase (Rattus norvegicus, UniProt O35880); assay: Compound was evaluated for its inhibitory activity against Isoleucyl-tRNA synthetase from rat liver
T2 sequence (O35880 whole entry): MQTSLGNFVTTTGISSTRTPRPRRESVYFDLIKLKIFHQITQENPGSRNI

Staphylococcus aureus [2] = assay: Compound (100 uM) was evaluated for its inhibitory activity against VRS (valyl tRNA synthetase) from staphylococcus aureus WCUH29; no inhibition
[3] = target: T3, Isoleucine--tRNA ligase (Staphylococcus aureus) (UniProt P41972); assay: Compound (100 uM) was evaluated for its inhibitory activity against Isoleucyl-tRNA synthetase from staphylococcus aureus WCUH29
T3 sequence (whole entry): T1 sequence (P41972 whole entry)

[4] = target: T4, Isoleucyl-tRNA synthetase (Rattus norvegicus) (UniProt O35880); assay: Compound (100 uM) was evaluated for its inhibitory activity against Isoleucyl-tRNA synthetase from rat liver
T4 sequence (whole entry): T2 sequence (O35880 whole entry)

[5] = tested on: Leucine--tRNA ligase (Staphylococcus aureus); assay: Compound (100 uM) was evaluated for its inhibitory activity against Leucyl-tRNA synthetase from staphylococcus aureus WCUH29
[6] = tested on: Leucine--tRNA ligase (Staphylococcus aureus); assay: Compound (100 uM) was evaluated for its inhibitory activity against Leucyl-tRNA synthetase from staphylococcus aureus WCUH29; no inhibition
Staphylococcus aureus [7] = assay: Compound (100 uM) was evaluated for its inhibitory activity against VRS (valyl tRNA synthetase) from staphylococcus aureus WCUH29
Escherichia coli [8] = assay: Compound was evaluated for the antibacterial activity against Escherichia coli 120 AcrAB-; type: functional
Method in brief: (§1)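 Broth microdilution MIC. Compounds in DMSO, diluted 1:10 in water to a 256 µg mL-1 stock, then serially diluted in supplemented cation-adjusted Mueller Hinton broth. Each well received an equal volume of isolate suspension (~1 × 10^6 cfu mL-1). Final concentrations were 0.06–64 µg mL-1. Plates were incubated at 35 °C in ambient air for 18–24 h, and the MIC was read with a mirror reader.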

Escherichia coli [9] = assay: Compound was evaluated for the antibacterial activity against Escherichia coli 763 AcrABEFD; type: functional; method in brief: as §1
Enterococcus faecalis [10] = assay: Compound was evaluated for the antibacterial activity against Enterococcus faecalis 1; type: functional; method in brief: as §1
Enterococcus faecalis [11] = assay: Compound was evaluated for the antibacterial activity against Enterococcus faecalis 7; type: functional; method in brief: as §1
Haemophilus influenzae [12] = assay: Compound was evaluated for the antibacterial activity against Haemophilus influenzae NEMC1; type: functional; method in brief: as §1
Haemophilus influenzae [13] = assay: Compound was evaluated for the antibacterial activity against Haemophilus influenzae Q1; type: functional; method in brief: as §1
Moraxella catarrhalis = assay: Compound was evaluated for the antibacterial activity against Moraxella catarrhalis 1502; type: functional; method in brief: as §1
Staphylococcus aureus [14] = assay: Compound was evaluated for the antibacterial activity against Staphylococcus aureus WCUH 29; type: functional; method in brief: as §1
Staphylococcus aureus [15] = assay: Compound was evaluated for the antibacterial activity against Staphylococcus aureus oxford; type: functional; method in brief: as §1
Streptococcus pneumoniae [16] = assay: Compound was evaluated for the antibacterial activity against Streptococcus pneumoniae 1629; type: functional; method in brief: as §1
Streptococcus pneumoniae [17] = assay: Compound was evaluated for the antibacterial activity against Streptococcus pneumoniae ERY2; type: functional; method in brief: as §1
Streptococcus pneumoniae [18] = assay: Compound was evaluated for the antibacterial activity against Streptococcus pneumoniae N1387; type: functional; method in brief: as §1
[19] = Compound was evaluated for its inhibitory activity against VRS (valyl tRNA synthetase) from staphylococcus aureus WCUH29
Staphylococcus aureus [20] = assay: Compound (10 uM) was evaluated for its inhibitory activity against VRS (valyl tRNA synthetase) from staphylococcus aureus WCUH29; no inhibition
[21] = tested on: Leucine--tRNA ligase (Staphylococcus aureus); assay: Compound (10 uM) was evaluated for its inhibitory activity against Leucyl-tRNA synthetase from staphylococcus aureus WCUH29; no inhibition

IC50 (Isoleucine--tRNA ligase): 3270 nM
IC50 [1]: 22300 nM
inhibition (Staphylococcus aureus [2]): inactive
Compound: CC[C@H](C)CC(=O)NS(=O)(=O)CC(=O)N[C@]1(C(=O)O)[C@@H]2CN(C)C=C(C(N)=O)[C@@H]2C[C@@H]1O

inhibition [3]: 23%
inhibition [4]: 25%
inhibition (Staphylococcus aureus [2]): inactive
inhibition [5]: 13%
Compound: CC[C@H](C)CC(=O)NS(=O)(=O)CC(=O)N[C@]1(C(=O)OC)[C@@H]2CN(C)C=C(C(N)=O)[C@@H]2C[C@@H]1O

inhibition [3]: 18%
inhibition [4]: 9%
inhibition (Staphylococcus aureus [2]): inactive
inhibition [6]: inactive
Compound: CC[C@H](C)CC(=O)NS(=O)(=O)CC(=O)N[C@@]1(C(=O)OC)[C@@H](OC(=O)C[C@@H](C)CC)C[C@H]2C(C(N)=O)=CN(C)C[C@H]21

IC50 (Isoleucine--tRNA ligase): 14600 nM
IC50 [1]: 6100 nM
inhibition (Staphylococcus aureus [7]): 65%
Compound: CC[C@H](C)CC(=O)NS(=O)(=O)CC(=O)N[C@@]1(C(=O)O)[C@@H](OC(=O)C[C@@H](C)CC)C[C@H]2C(C(N)=O)=CN(C)C[C@H]21

IC50 (Isoleucine--tRNA ligase): 60 nM
IC50 [1]: 17 nM
inhibition (Staphylococcus aureus [7]): 40%
Compound: CC[C@H](C)[C@H](N)C(=O)NS(=O)(=O)CC(=O)N[C@]1(C(=O)OC)[C@@H]2CN(C)C=C(C(N)=O)[C@@H]2C[C@@H]1O

MIC (Escherichia coli [8]): > 64 µg/mL
MIC (Escherichia coli [9]): > 64 µg/mL
MIC (Enterococcus faecalis [10]): > 64 µg/mL
MIC (Enterococcus faecalis [11]): > 64 µg/mL
MIC (Haemophilus influenzae [12]): 64 µg/mL (≈ 131 µM)
MIC (Haemophilus influenzae [13]): 64 µg/mL (≈ 131 µM)
IC50 (Isoleucine--tRNA ligase): 910 nM
IC50 [1]: 68 nM
MIC (Moraxella catarrhalis): > 64 µg/mL
MIC (Staphylococcus aureus [14]): > 64 µg/mL
MIC (Staphylococcus aureus [15]): > 64 µg/mL
MIC (Streptococcus pneumoniae [16]): 32 µg/mL (≈ 65.4 µM)
MIC (Streptococcus pneumoniae [17]): 16 µg/mL (≈ 32.7 µM)
MIC (Streptococcus pneumoniae [18]): 64 µg/mL (≈ 131 µM)
IC50 [19]: 290 nM
Compound: CC(C)C[C@H](N)C(=O)NS(=O)(=O)CC(=O)N[C@]1(C(=O)O)[C@@H]2CN(C)C=C(C(N)=O)[C@@H]2C[C@@H]1O

inhibition [3]: 46%
IC50 [1]: 500 nM
inhibition (Staphylococcus aureus [2]): inactive
inhibition [6]: inactive
Compound: CC[C@H](C)[C@H](NC(=O)OCc1ccccc1)C(=O)NS(=O)(=O)CC(=O)N[C@@]1(C(=O)OC)[C@@H](OC(=O)[C@@H](NC(=O)OCc2ccccc2)[C@@H](C)CC)C[C@H]2C(C(N)=O)=CN(C)C[C@H]21

IC50 (Isoleucine--tRNA ligase): 120 nM
IC50 [1]: 25 nM
inhibition (Staphylococcus aureus [20]): inactive
inhibition [21]: inactive
Compound: CC[C@H](C)[C@H](N)C(=O)NS(=O)(=O)CC(=O)N[C@]1(C(=O)OCc2ccccc2)[C@@H]2CN(C)C=C(C(N)=O)[C@@H]2C[C@@H]1O

MIC (Escherichia coli [8]): > 64 µg/mL
MIC (Escherichia coli [9]): > 64 µg/mL
MIC (Enterococcus faecalis [10]): > 64 µg/mL
MIC (Enterococcus faecalis [11]): > 64 µg/mL
MIC (Haemophilus influenzae [12]): 64 µg/mL (≈ 131 µM)
MIC (Haemophilus influenzae [13]): 64 µg/mL (≈ 131 µM)
IC50 (Isoleucine--tRNA ligase): 14 nM
IC50 [1]: 4.2 nM
MIC (Moraxella catarrhalis): > 64 µg/mL
MIC (Staphylococcus aureus [14]): > 64 µg/mL
MIC (Staphylococcus aureus [15]): > 64 µg/mL
MIC (Streptococcus pneumoniae [16]): > 64 µg/mL
MIC (Streptococcus pneumoniae [17]): 64 µg/mL (≈ 131 µM)
MIC (Streptococcus pneumoniae [18]): > 64 µg/mL
IC50 [19]: 126 nM
Compound: CC[C@H](C)[C@H](N)C(=O)NS(=O)(=O)CC(=O)N[C@]1(C(=O)O)[C@@H]2CN(C)C=C(C(N)=O)[C@@H]2C[C@@H]1O

inhibition [3]: 19%
inhibition [4]: 20%
inhibition (Staphylococcus aureus [2]): 6%
inhibition [6]: inactive
Compound: CC[C@H](C)CC(=O)NS(=O)(=O)CC(=O)N[C@@]1(C(=O)OCc2ccccc2)[C@@H](OC(=O)C[C@@H](C)CC)C[C@H]2C(C(N)=O)=CN(C)C[C@H]21

IC50 (Isoleucine--tRNA ligase): 37 nM
IC50 [1]: 2.9 nM
IC50 [19]: 30 nM
Compound: CC(C)[C@H](N)C(=O)NS(=O)(=O)CC(=O)N[C@]1(C(=O)O)[C@@H]2CN(C)C=C(C(N)=O)[C@@H]2C[C@@H]1O
